Results: the array DNA melting data of Ke et al. (doi:10.1101/2024.01.08.574731)

How the values were obtained:
[1] = folding enthalpy; higher = less favourable; fluorescence melt of hairpins on a sequencing array, two-state fit; conditions: sodium 0.088 M
In short: (§1)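 In 50 mM Na-HEPES pH 8.0 containing 25 mM NaCl, hairpins from the library on a sequenced MiSeq flow cell were imaged for Cy3 fluorescence at 2.5 °C steps up to 60 °C, with Cy3 and quencher oligos annealed. After normalisation to pre-quench Cy3 and to control constructs, two-state fits with bootstrapping gave melting temperature and folding enthalpy. Four replicates were combined by inverse-variance weighting, and fitted temperatures were shifted up by 9.35 °C to match UV melts.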

[2] = melting temperature; fluorescence melt of hairpins on a sequencing array, two-state fit, raised by 9.35 °C to match UV melts; conditions: sodium 0.088 M
In short: as §1

Sequence | folding enthalpy [1] [kcal/mol] | Tm [2] [°C]
GCGGCTCGAAAGAGCGC (((.(((....)))))) | -20.1 | 68.8
GCGGCTGGAAACGGCTGC ((.((.(....).)).)) | -38.5 | 53
GCGGCTGGAAACGGTCGC (((.(.(....).).))) | -43.2 | 54
GCGGCTGTCCGC ((((....)))) | -28.3 | 57.9
GCGGCTTACCGC ((((....)))) | -26.1 | 61.2
GCGGGACCCCGC ((((....)))) | -26 | 67.8
GCGGGAGACCGC ((((....)))) | -14.4 | 66.3
GCGGGATCCGC ((((...)))) | -17.1 | 59.2
GCGGGCCCGAAAGGGCGC (((..(((....)))))) | -8.34 | 58
GCGGGCCGCCGC ((((....)))) | -15.5 | 61.5
GCGGGCGAAAGCCGCCGC ((((((....)))..))) | -11.3 | 61.7
GCGGGCGAAAGCCGTCGC ((((((....)))..))) | -17.3 | 54.5
GCGGGCGGCCGC ((((....)))) | -42 | 59.1
GCGGGCGTCCGC ((((....)))) | -23.6 | 58.6
GCGGGCTCGAAAGAGCGC (((..(((....)))))) | -10.2 | 55
GCGGGGATCCGC ((((....)))) | -19.9 | 68.9
GCGGGGCGAAAGCACAGC ((.(.((....)).).)) | -31.8 | 65.4
GCGGGGCGAAAGCCAAGC ((..(((....)))..)) | -27.7 | 65
GCGGGGCGAAAGCCAGGC ((..(((....)))..)) | -17.5 | 59.1
GCGGGGCGAAAGCCGAGC ((..(((....)))..)) | -24.9 | 66.2
GCGGGGCGCCGC ((((....)))) | -14.7 | 66.1
GCGGGGGGAAACCCCCAC (.(((((....))))).) | -11.2 | 46
GCGGGGGGAAACCCCTGC ((.((((....)))).)) | -31.9 | 61.9
GCGGGGGGAAACTCCCGC (((((.(....).))))) | -33.8 | 68.4
GCGGGGTTCCGC ((((....)))) | -18.7 | 61.1

Sequence | folding enthalpy [1] [kcal/mol] | Tm [2] [°C]
GCGGGTGGAAACACCCAC (.(((((....))))).) | -11.5 | 48.7
GCGGGTGGAAACGCCTGC ((.((.(....).)).)) | -28 | 51.7
GCGGTACGAAAGTAACGC (((.(((....))).))) | -38.8 | 67.7
GCGGTAGGAAACTGTCGC (((..((....))..))) | -30.3 | 43.8
GCGGTATACCGC ((((....)))) | -27.4 | 60.7
GCGGTATCGAAAGATCGC (((..(((....)))))) | -24.1 | 47.1
GCGGTCACCCGC ((((....)))) | -24.6 | 56.2
GCGGTCCACCGC ((((....)))) | -26.2 | 68.5
GCGGTCCCCCGC ((((....)))) | -21.9 | 57.7
GCGGTCGAAAGACGCCGC ((((((....)))..))) | -19.9 | 56.4
GCGGTCGCGAAAGCGCGC (((..(((....)))))) | -16.1 | 59.7
GCGGTCGGAAACGACCAC (.(((((....))))).) | -11.6 | 48.4
GCGGTCGTCCGC ((((....)))) | -31.1 | 56.9
GCGGTCTCCGC ((((...)))) | -29.1 | 56.3
GCGGTGACCGC ((((...)))) | -23.6 | 56.6
GCGGTGAGCCGC ((((....)))) | -23 | 66.8
GCGGTGCCGAAAGGCCGC (((..(((....)))))) | -19.4 | 62.3
GCGGTGCGAAAGCCACGC (((..((....))..))) | -19.8 | 61.5
GCGGTGCGAAAGCCCTGC ((.(.((....)).).)) | -21.2 | 49.5
GCGGTGCGAAAGCCGCGC (((..((....))..))) | -27.7 | 68.9
GCGGTGCGAAAGCTACGC (((..((....))..))) | -33.5 | 63.9
GCGGTGCGAAAGCTCTGC ((.(.((....)).).)) | -20.2 | 54.3
GCGGTGCGAAAGCTTCGC (((..((....))..))) | -16.4 | 58.2
GCGGTGCTCCGC ((((....)))) | -18.6 | 56.1
GCGGTGGACCGC ((((....)))) | -26.6 | 59.6

Sequence | folding enthalpy [1] [kcal/mol] | Tm [2] [°C]
GCGGTGGGAAACCACTGC ((.((((....)))).)) | -38.9 | 60.4
GCGGTGTGCCGC ((((....)))) | -19.1 | 67.6
GCGGTTACGAAAGTACGC (((..(((....)))))) | -26.7 | 48.4
GCGGTTCGAAAGAATCGC (((.(((....))).))) | -43.4 | 66.4
GCGGTTGCGAAAGCACGC (((..(((....)))))) | -19.9 | 56.6
GCGGTTGGAAACGACTGC ((.((.(....).)).)) | -15.3 | 37.8
GCGGTTGGAAACGATCGC (((.(.(....).).))) | -28.5 | 45.3
GCGGTTTTCCGC ((((....)))) | -30.3 | 58.4
GCGTAACAACGC ((((....)))) | -27 | 52.9
GCGTAACGACGC ((((....)))) | -21.9 | 51.4
GCGTAAGAAATTACGC ((((((....)))))) | -40.4 | 55.3
GCGTAATCACGC ((((....)))) | -21.9 | 52.7
GCGTACAAACGC ((((....)))) | -21.5 | 51.1
GCGTACCACGC ((((...)))) | -24.7 | 55.9
GCGTACCCACGC ((((....)))) | -21.2 | 53.1
GCGTACGAAAGTAAACGC ((((((....)))..))) | -34.5 | 51.9
GCGTACGAAAGTACCGC ((((((....))).))) | -22.2 | 56.8
GCGTACGAAAGTAGCCGC ((((((....)))..))) | -14.4 | 51.2
GCGTACGAACGC ((((....)))) | -23.9 | 51.5
GCGTACGGAAACACACGC ((((..(....)..)))) | -28.7 | 38.8
GCGTACGGAAACGTACAC (.(((((....))))).) | -15.1 | 42.8
GCGTACGTACGC ((((....)))) | -29.9 | 55.3
GCGTACTCGAAAGAGCGC (((..(((....)))))) | -28.6 | 47.8
GCGTAGACACGC ((((....)))) | -19.8 | 50.7
GCGTAGATACGC ((((....)))) | -19.8 | 52.9

Sequence | folding enthalpy [1] [kcal/mol] | Tm [2] [°C]
GCGTAGCCGAAAGGCCGC (((..(((....)))))) | -16.8 | 58
GCGTAGCGAAAGCATCGC (((..((....))..))) | -15.4 | 55.1
GCGTAGCGAAAGCCACGC ((((.((....)).)))) | -18.7 | 60.1
GCGTAGCGAAAGCTATGC ((.((((....)))).)) | -18 | 62.4
GCGTAGCGAAAGCTGGGC ((..(((....)))..)) | -12.1 | 49.3
GCGTAGCGAAAGCTTTGC ((..(((....)))..)) | -7.28 | 42.9
GCGTAGGAACGC ((((....)))) | -16.3 | 49.2
GCGTAGGCGAAAGCCCGC (((..(((....)))))) | -19.7 | 61.9
GCGTAGGGAAACCCACGC ((((.((....)).)))) | -37.3 | 54.3
GCGTAGGGAAACCTACAC (.(((((....))))).) | -14.5 | 40.8
GCGTAGGTACGC ((((....)))) | -20.3 | 52.8
GCGTATAAACGC ((((....)))) | -19.7 | 50.4
GCGTATCACGC ((((...)))) | -34.2 | 56.9
GCGTATGAAAATACGC ((((((....)))))) | -36 | 63
GCGTATGGAAACATATGC ((.((((....)))).)) | -46.8 | 47.8
GCGTATGGAAACATGTGC ((..(((....)))..)) | -11.6 | 38.8
GCGTATTACGC ((((...)))) | -25 | 54
GCGTATTCACGC ((((....)))) | -25.6 | 53
GCGTCAGAACGC ((((....)))) | -23.6 | 52
GCGTCAGCACGC ((((....)))) | -8.99 | 61.9
GCGTCAGGAAACCGACAC (.(((.(....).))).) | -16 | 27.4
GCGTCAGGAAACCGACGC (((((.(....).))))) | -32.9 | 58.6
